Active and inactive are the calls of the source. The rule behind the calls is not given here.
How the values were obtained:
COLO 205 = assay: Cytotoxicity against human COLO205 cells after 48 hrs by MTT assay; type: functional, cell-based; details: COLO 205, 48 h
Outline: (§1)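 Log-phase tumour cells grown in RPMI-1640 with 10% FBS, penicillin/streptomycin and 1% L-glutamine at 37 °C, 5% CO2. Cells treated with vehicle or a range of concentrations for 48 h. Growth measured by MTT reduction, absorbance at 570 nm. IC50 is the concentration giving 50% proliferation inhibition, from 3 independent experiments.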

SK-OV-3 = assay: Cytotoxicity against human SKOV3 cells after 48 hrs by MTT assay; type: functional, cell-based; details: SK-OV-3, 48 h; outline: as §1
MCF7 = assay: Cytotoxicity against human MCF7 cells after 48 hrs by MTT assay; type: functional, cell-based; details: MCF7, 48 h; outline: as §1
NCI-H460 [1] = assay: Induction of apoptosis in human H460 cells assessed as caspase3 cleavage at 1 to 5 uM by Western blot analysis; type: functional, cell-based
Outline: (§2)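 H460 cells exposed 24 h at the indicated concentrations; lysates cleared at 12,000 g, protein quantified by Bradford, resolved on 10% SDS-polyacrylamide gels, blotted to nitrocellulose and detected by chemiluminescence.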

NCI-H460 [2] = assay: Increase in CDK1 expression in human H460 cells after 24 hrs by Western blot analysis; type: functional, cell-based; outline: as §2
[3] = Cell cycle arrest in human H460 cells assessed as accumulation at G2/M phase at 2.5 uM after 24 hrs by propidium iodide staining-based FACS analysis (reference value: 10.73%); type: functional; details: NCI-H460
Outline: (§3)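 H460 cells treated 24 h with 1.0, 2.5 or 5.0 µM; washed in PBS, fixed overnight in 70% ice-cold ethanol at −20 °C, stained 30 min in the dark with 0.1% Triton X-100, 0.2 mg/mL RNase and 20 µg/mL propidium iodide; DNA content by flow cytometry, phase distribution from histogram modelling.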

[4] = Cell cycle arrest in human H460 cells assessed as accumulation at G0/G1 phase at 5 uM after 24 hrs by propidium iodide staining-based FACS analysis (reference value: 46.19%); type: functional; details: NCI-H460; outline: as §3
[5] = Cell cycle arrest in human H460 cells assessed as accumulation at G0/G1 phase at 1 uM after 24 hrs by propidium iodide staining-based FACS analysis (reference value: 46.19%); type: functional; details: NCI-H460; outline: as §3
[6] = Cell cycle arrest in human H460 cells assessed as accumulation at sub G1 phase at 5 uM after 24 hrs by propidium iodide staining-based FACS analysis (reference value: 3.07%); type: functional; details: NCI-H460; outline: as §3
[7] = Cell cycle arrest in human H460 cells assessed as accumulation at sub G1 phase at 2.5 uM after 24 hrs by propidium iodide staining-based FACS analysis (reference value: 3.07%); type: functional; details: NCI-H460; outline: as §3
HL-60 [8] = assay: Cell cycle arrest in human HL60 cells assessed as accumulation at G2/M phase at 0.25 uM after 24 hrs by propidium iodide staining-based FACS analysis (reference value: 10.51%); type: functional
HL-60 [9] = assay: Cell cycle arrest in human HL60 cells assessed as accumulation at S phase at 0.25 uM after 24 hrs by propidium iodide staining-based FACS analysis (reference value: 49.69%); type: functional
HL-60 [10] = assay: Cell cycle arrest in human HL60 cells assessed as accumulation at G0/G1 phase at 1 uM after 24 hrs by propidium iodide staining-based FACS analysis (reference value: 39.80%); type: functional
HL-60 [11] = assay: Cell cycle arrest in human HL60 cells assessed as accumulation at sub G1 phase at 0.25 uM after 24 hrs by propidium iodide staining-based FACS analysis (reference value: 0.35%); type: functional
HL-60 [12] = assay: Induction of apoptosis in human HL60 cells assessed as appearance of nuclear fragmentation at 0.25 to 1 uM after 24 hrs by Hoechst 33258 staining-based microscopy; type: functional, cell-based
Outline: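 HL-60 seeded at 1×10⁵ cells/well, treated 24 h with 0.25, 0.5 or 1.0 µM; nuclei stained 10 min with 5 µg/mL Hoechst 33258, PBS-washed twice, fixed 10 min in 4% PFA at 25 °C; apoptotic morphology imaged by fluorescence microscopy against 0.1% DMSO-treated cells.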

Detroit 551 = assay: Cytotoxicity against human Detroit 551 cells after 48 hrs by MTT assay; type: cell-based; details: Detroit 551, 48 h
Outline: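 Detroit 551 normal skin cells and Hep 3B hepatoma cells grown in DMEM with 10% FBS, penicillin/streptomycin and 1% L-glutamine at 37 °C, 5% CO2. Log-phase cells treated with vehicle or a range of concentrations for 48 h. MTT reduction read at 570 nm. IC50 (50% proliferation inhibition) taken from 3 independent experiments.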

With `COc1ccc(-c2cc(=O)[nH]c3cc4c(cc23)OCO4)c(OC)c1` the IC50 (COLO 205) was 7.4 µM, the IC50 (SK-OV-3) was 0.4 µM and the IC50 (MCF7) was 6 µM. For the same compound, the Activity (NCI-H460 [1]) was “Active”, the Activity (NCI-H460 [2]) was “Dose-dependent effect” and the Activity [3] was 71.6%. It also gave an Activity [4] of 9.37%, an Activity [5] of 1.57% and an Activity [6] of 11.2%. For the same compound, the Activity [7] was 11.7%, the Activity (HL-60 [8]) was 11.87% and the Activity (HL-60 [9]) was 46.76%. For the same compound, the Activity (HL-60 [10]) was 12.46%, the Activity (HL-60 [11]) was 13.88% and the Activity (HL-60 [12]) was “Active”. It also gave an IC50 (Detroit 551) greater than 25 µM.

From ChEMBL document CHEMBL2417498, “Design and synthesis of 6,7-methylenedioxy-4-substituted phenylquinolin-2(1H)-one derivatives as novel anticancer agents that induce apoptosis with cell cycle arrest at G2/M phase” (Bioorg Med Chem, 2013)
